The nature of data set [1]: Growth inhibition of mouse BAF3 cells after 72 hrs by CellTiter-Glo or CCK-8 assay. The data set is classed as cell-based. The method, boiled down:
(§1)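 Isogenic murine BaF3 cells transformed with TEL-fused kinases, whose proliferation depends on the fused kinase, were used. Parental BaF3 cells served as the general selectivity counter-screen. The anti-proliferative read-out was reported as GI50.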

The target in data set [2] is Mast/stem cell growth factor receptor Kit (Homo sapiens) (UniProt P10721). Briefly: Inhibition of recombinant TEL-fused c-KIT (unknown origin) expressed in mouse BAF3 cells assessed as growth inhibition after 72 hrs by CellTiter-Glo or CCK-8 assay. The data set is classed as cell-based. The method, boiled down:
as §1

For data set [3], the target named is Epidermal growth factor receptor (Homo sapiens) (UniProt P00533). Briefly: Inhibition of recombinant TEL-fused EGFR (unknown origin) expressed in mouse BAF3 cells assessed as growth inhibition after 72 hrs by CellTiter-Glo or CCK-8 assay. The class given is cell-based. The method, boiled down:
as §1

For data set [4], the target named is Tyrosine-protein kinase ABL1 (Homo sapiens) (UniProt P00519). Briefly: Binding affinity to human phosphorylated ABL1 (229 to 512 amino acid residues) expressed in mammalian expression system assessed as percent control number at 1 uM by KINOMEscan assay. An outline of the steps: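 KINOMEscan competition binding panel of 468 kinases, with the compound tested at 1 µM. Binding is expressed as percent of control relative to DMSO.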
Chain of Tyrosine-protein kinase ABL1 (Homo sapiens) (P00519 whole entry, the tested form may be a part): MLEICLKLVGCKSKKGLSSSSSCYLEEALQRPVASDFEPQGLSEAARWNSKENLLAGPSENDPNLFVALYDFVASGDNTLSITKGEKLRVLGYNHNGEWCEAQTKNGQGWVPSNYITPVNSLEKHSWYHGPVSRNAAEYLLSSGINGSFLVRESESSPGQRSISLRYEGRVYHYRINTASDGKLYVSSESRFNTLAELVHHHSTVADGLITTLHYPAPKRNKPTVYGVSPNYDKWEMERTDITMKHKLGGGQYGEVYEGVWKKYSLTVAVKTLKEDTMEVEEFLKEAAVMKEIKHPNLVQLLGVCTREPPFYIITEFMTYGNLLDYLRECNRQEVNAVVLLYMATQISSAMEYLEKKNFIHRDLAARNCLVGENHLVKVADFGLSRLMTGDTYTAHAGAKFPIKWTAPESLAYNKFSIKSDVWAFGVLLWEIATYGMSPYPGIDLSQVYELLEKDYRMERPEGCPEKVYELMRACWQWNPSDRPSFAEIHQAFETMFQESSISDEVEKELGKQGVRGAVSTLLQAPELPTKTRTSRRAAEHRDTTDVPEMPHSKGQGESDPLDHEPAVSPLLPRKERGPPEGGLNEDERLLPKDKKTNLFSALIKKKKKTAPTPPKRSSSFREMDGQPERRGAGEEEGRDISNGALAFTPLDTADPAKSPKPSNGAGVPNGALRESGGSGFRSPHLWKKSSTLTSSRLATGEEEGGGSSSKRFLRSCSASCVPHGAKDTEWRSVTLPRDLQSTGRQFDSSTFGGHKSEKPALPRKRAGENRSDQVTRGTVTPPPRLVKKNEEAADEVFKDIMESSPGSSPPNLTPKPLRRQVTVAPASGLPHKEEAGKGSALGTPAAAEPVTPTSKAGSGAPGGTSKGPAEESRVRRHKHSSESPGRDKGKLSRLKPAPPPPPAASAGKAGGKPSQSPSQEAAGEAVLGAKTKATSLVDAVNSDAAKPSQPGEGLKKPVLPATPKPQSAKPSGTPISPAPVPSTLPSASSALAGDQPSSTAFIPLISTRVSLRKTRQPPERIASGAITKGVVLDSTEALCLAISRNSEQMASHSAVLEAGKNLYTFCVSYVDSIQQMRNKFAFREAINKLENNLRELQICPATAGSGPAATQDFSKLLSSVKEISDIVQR

In data set [5] the target is Mitogen-activated protein kinase 14 (Homo sapiens, UniProt Q16539). Briefly: Inhibition of full-length recombinant human GST-tagged p38alpha expressed in Escherichia coli by Z'-LYTE assay.
Chain of Mitogen-activated protein kinase 14 (Q16539 whole entry): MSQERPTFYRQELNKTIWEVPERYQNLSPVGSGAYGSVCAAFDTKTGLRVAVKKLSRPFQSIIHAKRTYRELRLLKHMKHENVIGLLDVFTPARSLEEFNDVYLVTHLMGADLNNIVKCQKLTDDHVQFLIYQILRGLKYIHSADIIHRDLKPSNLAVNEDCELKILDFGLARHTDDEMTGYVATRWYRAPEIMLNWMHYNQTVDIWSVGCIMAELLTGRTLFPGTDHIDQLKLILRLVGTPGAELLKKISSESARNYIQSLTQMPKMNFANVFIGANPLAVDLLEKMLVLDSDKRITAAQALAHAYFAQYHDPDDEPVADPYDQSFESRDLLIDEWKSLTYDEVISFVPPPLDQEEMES
In the next data set the test system is DU-145. Nature of the data set: Growth inhibition of human DU145 cells after 72 hrs by CellTiter-Glo or CCK-8 assay. The data set is classed as functional. The settings on record: DU-145, 72 h.
A further data set has as its system PC-3. Briefly: Growth inhibition of human PC3 cells after 72 hrs by CellTiter-Glo or CCK-8 assay. The class given is functional. The settings on record: PC-3, 72 h.
Data set [6] in a line: Growth inhibition of CHL cells after 72 hrs by CellTiter-Glo or CCK-8 assay. The settings on record: chinese hamster. The class given is cell-based, Cricetulus griseus.
The subject of another data set is J82. Briefly: Growth inhibition of human J82 cells after 72 hrs by CellTiter-Glo or CCK-8 assay. The data set is classed as functional. The settings on record: J82, 72 h.
The next data set concerns T-24. Briefly: Growth inhibition of human T24 cells after 72 hrs by CellTiter-Glo or CCK-8 assay. The class given is functional. The settings on record: T-24, 72 h.
In a further data set the test system is 769-P. Nature of the data set: Growth inhibition of human 769-P cells after 72 hrs by CellTiter-Glo or CCK-8 assay. The data set is classed as functional.
In another data set the test system is A498. Briefly: Growth inhibition of human A498 cells after 72 hrs by CellTiter-Glo or CCK-8 assay. The data set is classed as functional. The settings on record: A498, 72 h.
The nature of data set [7]: AUC (0 to t) in Sprague-Dawley rat at 1 mg/kg, iv up to 8 hrs. The data set is classed as ADME, organism-based. Set-up: time < 8 hr, dose 1 mg/kg, route intravenous. The settings on record: in vivo. The method, boiled down:
(§2)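 Sprague Dawley rats given a single i.v. dose of 1 mg/kg or an oral dose of 10 mg/kg. Plasma AUC(0-t), AUC(0-∞), MRT(0-t), T1/2, Tmax and Cmax were derived and reported as mean±SD.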

Data set [8] can be described thus: Half-life in Sprague-Dawley rat at 10 mg/kg, po. The data set is classed as ADME, organism-based. The settings on record: in vivo. An outline of the steps: as §2
Data set [9] can be described thus: Cmax in Sprague-Dawley rat at 1 mg/kg, iv up to 8 hrs. The data set is classed as ADME, organism-based. Set-up: dose 1 mg/kg, route intravenous. The settings on record: in vivo. The method, boiled down: as §2

pIC50: −log10 of the molar value.

Chain of Mast/stem cell growth factor receptor Kit (Homo sapiens) (P10721 whole entry, the tested form may be a part): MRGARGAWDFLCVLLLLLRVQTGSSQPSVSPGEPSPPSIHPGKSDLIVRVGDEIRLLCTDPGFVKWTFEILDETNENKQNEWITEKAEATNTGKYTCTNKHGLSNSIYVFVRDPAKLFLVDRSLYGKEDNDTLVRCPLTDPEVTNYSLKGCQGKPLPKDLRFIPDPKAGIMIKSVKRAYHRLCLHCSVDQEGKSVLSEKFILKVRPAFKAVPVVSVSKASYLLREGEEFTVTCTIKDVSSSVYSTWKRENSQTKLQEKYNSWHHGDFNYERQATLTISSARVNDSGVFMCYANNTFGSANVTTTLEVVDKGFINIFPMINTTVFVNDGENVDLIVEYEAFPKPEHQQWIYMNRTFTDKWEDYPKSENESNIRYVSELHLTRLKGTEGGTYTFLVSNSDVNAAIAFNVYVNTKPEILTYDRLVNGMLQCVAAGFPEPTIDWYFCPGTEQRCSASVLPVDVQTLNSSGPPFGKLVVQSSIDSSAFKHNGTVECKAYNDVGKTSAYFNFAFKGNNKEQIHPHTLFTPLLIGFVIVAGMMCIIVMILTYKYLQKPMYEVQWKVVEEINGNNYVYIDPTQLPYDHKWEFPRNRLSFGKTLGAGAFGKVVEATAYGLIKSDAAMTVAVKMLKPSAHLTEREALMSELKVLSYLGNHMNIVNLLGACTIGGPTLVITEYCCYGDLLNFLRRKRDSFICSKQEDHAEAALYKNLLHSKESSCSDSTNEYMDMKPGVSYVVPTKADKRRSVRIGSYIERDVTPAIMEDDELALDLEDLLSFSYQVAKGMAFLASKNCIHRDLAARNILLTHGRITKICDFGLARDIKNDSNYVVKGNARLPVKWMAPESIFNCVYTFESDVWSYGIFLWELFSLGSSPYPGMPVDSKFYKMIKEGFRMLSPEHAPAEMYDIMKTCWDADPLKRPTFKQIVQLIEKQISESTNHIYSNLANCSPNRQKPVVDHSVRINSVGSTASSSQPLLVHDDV
Chain of Epidermal growth factor receptor (Homo sapiens) (P00533 whole entry, the tested form may be a part): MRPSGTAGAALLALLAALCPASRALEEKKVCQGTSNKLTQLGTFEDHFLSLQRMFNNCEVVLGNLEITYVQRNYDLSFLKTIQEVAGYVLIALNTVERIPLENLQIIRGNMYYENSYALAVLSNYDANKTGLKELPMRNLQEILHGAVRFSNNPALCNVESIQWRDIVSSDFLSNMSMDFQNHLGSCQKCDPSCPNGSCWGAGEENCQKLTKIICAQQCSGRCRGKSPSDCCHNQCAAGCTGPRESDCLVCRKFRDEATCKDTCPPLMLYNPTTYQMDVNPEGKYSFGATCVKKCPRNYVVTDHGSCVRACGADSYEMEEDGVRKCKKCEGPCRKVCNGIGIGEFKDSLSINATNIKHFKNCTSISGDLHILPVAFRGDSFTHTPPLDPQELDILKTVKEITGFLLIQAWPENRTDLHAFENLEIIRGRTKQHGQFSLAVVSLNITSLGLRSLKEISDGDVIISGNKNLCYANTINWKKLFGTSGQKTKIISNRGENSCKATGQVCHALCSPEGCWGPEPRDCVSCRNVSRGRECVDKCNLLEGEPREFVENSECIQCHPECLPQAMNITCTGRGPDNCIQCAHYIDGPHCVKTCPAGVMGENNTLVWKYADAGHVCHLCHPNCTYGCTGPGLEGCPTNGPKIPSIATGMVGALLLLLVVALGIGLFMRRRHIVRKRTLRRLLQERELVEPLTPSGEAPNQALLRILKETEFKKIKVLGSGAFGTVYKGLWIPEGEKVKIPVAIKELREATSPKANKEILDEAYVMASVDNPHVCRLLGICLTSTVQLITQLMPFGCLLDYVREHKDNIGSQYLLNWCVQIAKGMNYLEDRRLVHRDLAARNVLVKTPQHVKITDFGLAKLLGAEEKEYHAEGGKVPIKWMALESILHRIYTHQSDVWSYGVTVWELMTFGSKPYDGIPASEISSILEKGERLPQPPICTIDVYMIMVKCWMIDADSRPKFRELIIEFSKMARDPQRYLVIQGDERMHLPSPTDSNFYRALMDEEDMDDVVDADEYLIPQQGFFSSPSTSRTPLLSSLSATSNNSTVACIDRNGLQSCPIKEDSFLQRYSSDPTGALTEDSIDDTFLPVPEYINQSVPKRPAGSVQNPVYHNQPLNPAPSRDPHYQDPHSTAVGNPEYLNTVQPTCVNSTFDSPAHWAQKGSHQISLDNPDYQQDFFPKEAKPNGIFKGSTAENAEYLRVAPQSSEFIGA

Turning to `C=CC(=O)Nc1cc(Nc2ncc(C(=O)Nc3cc(NC(=O)c4cc(OC)c(OC)c(OC)c4)ccc3C)c(NC)n2)ccc1C`, the GI50 at 72 h in data set [1] and in data set [6] was greater than 10 µM each time. Besides, the 50% growth inhibitory concentration (GI50) was 2.01 µM in [2]; greater than 10 µM in [3]; 7.89 µM with DU-145; 3.45 µM with PC-3; 5.78 µM in the data set on J82; 8.98 µM in the data set with T-24. For the same compound, the GI50 in the data set with 769-P and in the data set with A498 was greater than 10 µM throughout. Also, the Activity in [4] worked out at 6.5%. Moreover, in [5], the pIC50 was 6.97. In data set [7], this compound came in with an exposure AUC(0-t) at 8 h of 1390 ng·h/mL. Further, the half-life in data set [8] is 6.11 h. Also, the Cmax in data set [9] was 13600 ng/mL.

Source of the values: ChEMBL document CHEMBL4007402 (J Med Chem, 2017).
